Experimental data pooled from the literature.
Each line is one published result; the experiments were not run side by side.
RET: Proto-oncogene tyrosine-protein kinase receptor Ret (RET, Homo sapiens, UniProt P07949)
RET V804M: Proto-oncogene tyrosine-protein kinase receptor Ret (RET, Homo sapiens, UniProt P07949, V804M)
RET V804L: Proto-oncogene tyrosine-protein kinase receptor Ret (RET, Homo sapiens, UniProt P07949, V804L)

Structure (SMILES)	target	effect on	mode	technique	concentration	endpoint	result
O=c1[nH]c2ccccc2n1C1CCN(Cc2ccc(-c3[nH]c4cc5ncnc5cc4nc3-c3ccccc3)cc2)CC1	RET	cell-free assay			0.5 µM	remaining signal	96.7%
C#Cc1n[nH]c2c(-c3cn(C(C)c4ccccn4)c(=O)[nH]c3=O)cc(F)cc12 (stereo not shown)	RET	enzyme activity	inhibitor		1 µM	inhibition	8.7%
Nc1ncc(-c2nc(N3CCOCC3)nc(N3CCOCC3)n2)c(C(F)F)n1	RET V804M	binding		competition with immobilised ligand	10 µM	remaining binding	73%
N#CC1(c2ccccn2)CCN(Cc2cc(C(=O)O)c(=O)n3ccccc23)CC1	RET V804L	cell-free assay		competition with immobilised ligand	1 µM	remaining binding	100%
O=C1NC(=O)N(c2ccccc2)C(=O)C1=CNc1ccc2[nH]c(=O)[nH]c2c1	RET	enzyme activity	inhibitor	radiometric	0.1 µM	remaining activity	107%
Cc1nn(C)cc1-c1nc2c(N3CCN(Cc4ccc(Cl)cc4)CC3)c(Cl)cnc2[nH]1	RET V804L	binding		competition with immobilised ligand	1 µM	remaining binding	2.1%
Cn1cc(-c2cccc(N3CCc4c(sc5c4CC(C)(C)C5)C3=O)c2CO)cc(Nc2ccncn2)c1=O	RET	enzyme activity	inhibitor		1 µM	inhibition	14%
Cn1cncc1[C@@](O)(COc1ccc(C#N)cc1-c1ccc(OC(F)(F)F)cc1)c1ccc(C#N)cc1	Proto-oncogene tyrosine-protein kinase receptor Ret (RET, Homo sapiens, UniProt P07949, M918T)	cell-free assay		competition with immobilised ligand	1 µM	remaining binding	98%
O=C(Cn1cc(C=C2C(=O)NC(=O)NC2=O)c2ccccc21)Nc1ccccc1	RET	enzyme activity	inhibitor	radiometric	0.1 µM	remaining activity	131%
C#Cc1n[nH]c2c(-c3cn([C@@H](C)c4ccccc4)c(=O)[nH]c3=O)cc(F)cc12	RET V804M	enzyme activity	inhibitor		0.1 µM	inhibition	2.3%
